Measurements published in paper PMC3457786 (Journal of chromatography. B, Analytical technologies in …, 2012).
“Also recorded” adds a separate entry of the source. Where two headings read alike, the source gives them in different places. Blank lines part the entries; values can stand above or below the compound they belong to.

Columns and labels:
[1] = Stability and isomer conversion of chelator solutions by HPLC; type: physicochemical; settings: resolved by HPLC
Procedure, shortened: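 Solutions diluted in HBSS from 100 mM DMSO stocks, sonicated and warmed to 37°C. Stored at 4°C for one week with freeze-thaw, or 4 h at room temperature or 40°C. 50 µM solutions with a 10 µM thiosemicarbazone internal standard injected fresh and after 24 h at 4°C. Reversed-phase F5 column, 40°C, 1 mL/min, 2 mM ammonium acetate/10 mM EDTA–acetonitrile 50:50, pH 5.8, UV 318 nm.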

[2] = system: labile iron pool (LIP) in THP-1 cells; assay: Calcein-based iron chelation assay; type: cell-based, human; settings: iron-loaded THP-1 cells, 10 µM chelator, SIH as positive control
Procedure, shortened: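 THP-1 cells were loaded with ferric sulfate at 25 µM for 1 h (figure legend: iron(II) sulfate at 10 µM for 3 h, 37°C). They then took calcein-AM at 0.2 µM for 10 min at 37°C, were washed and resuspended in PBS. Chelator (10 µM) or SIH (30 µM) was added. Fluorescence (ex 465/em 510 nm) was read immediately in repeated 2-min cycles at 37°C, expressed as (F−Fi)/Fi, with Fi = fluorescence at time 0.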

Caco-2 cells [3] = assay: Cytotoxicity assay; type: cell-based; settings: concentrations up to 500 µM, 24 h
Caco-2 monolayers [4] = assay: Drug transport; type: in vitro ADME, human; settings: for Papp (× 10^−5) (cm/s) AP-to-BL / Papp (× 10^−5) (cm/s) BL-to-AP: 37°C, 30-120 min, mean ± SD (n=3)
HIV-1 = settings: ref [14], cited from earlier work
lung cancer xenografts = settings: mice, oral route; ref (35); cited from earlier work
Cytotoxicity assay = type: cell-based; settings: human
[5] = ref [30]; cited from earlier work
Caco-2 cells [6] = settings: Caco-2 cells in vitro; ref [34]; cited from earlier work
Caco-2 monolayers [7] = assay: Lucifer yellow; type: in vitro ADME, human; settings: either direction, at the ends of the experiments
[8] = 100 µM chelator, Caco-2 monolayers
[9] = 300 µM chelator, Caco-2 monolayers

Compound: C=CCNC(=S)NN=C(c1ccccc1)c1ccccn1 [Bp4aT, 2-benzoylpyridine 4-allyl-3-thiosemicarbazone]
- E/Z isomer formation in aqueous solution [1]: formed inter-convertible Z and E isomers
- Intracellular iron chelation (calcein de-quenching) [2]: slightly more effective intracellular iron chelators than SIH; also recorded: greater chelation efficacy than Bp4eT
- Effect on Caco-2 cell growth / cytotoxicity (Caco-2 cells [3]): little effect; also recorded: no apparent cytotoxicity
- Rnet, ratio of Papp (BL-to-AP) to Papp (AP-to-BL) (Caco-2 monolayers [4]; 100 µM chelator): 0.77
- Papp (× 10^−5) (cm/s) AP-to-BL (Caco-2 monolayers [4]; [8]): 1.670 ± 0.016 × 10^−5 cm/s
- Papp (× 10^−5) (cm/s) BL-to-AP (Caco-2 monolayers [4]; [8]): 1.292 ± 0.282 × 10^−5 cm/s
- Rnet, ratio of Papp (BL-to-AP) to Papp (AP-to-BL) (Caco-2 monolayers [4]; 300 µM chelator): 0.92
- Papp (× 10^−5) (cm/s) AP-to-BL (Caco-2 monolayers [4]; [9]): 2.756 ± 0.261 × 10^−5 cm/s
- Papp (× 10^−5) (cm/s) BL-to-AP (Caco-2 monolayers [4]; [9]): 2.534 ± 0.454 × 10^−5 cm/s
- Transport of Bp4aT faster than that of Bp4eT (Caco-2 monolayers [4]; relative to Bp4eT, Caco-2 monolayers): approximately 1.5 fold
- IC50, inhibition of HIV-1 replication (HIV-1; [15]): nanomolar concentrations

Compound: CCNC(=S)NN=C(c1ccccc1)c1ccccn1 [Bp4eT, 2-benzoylpyridine 4-ethyl-3-thiosemicarbazone]
- E/Z isomer formation in aqueous solution [1]: formed inter-convertible Z and E isomers
- Intracellular iron chelation (calcein de-quenching) [2]: slightly more effective intracellular iron chelators than SIH
- Rnet, ratio of Papp (BL-to-AP) to Papp (AP-to-BL) (Caco-2 monolayers [4]; 100 µM chelator): 1.10
- Papp (× 10^−5) (cm/s) AP-to-BL (Caco-2 monolayers [4]; [8]): 0.809 ± 0.119 × 10^−5 cm/s
- Papp (× 10^−5) (cm/s) BL-to-AP (Caco-2 monolayers [4]; [8]): 0.889 ± 0.196 × 10^−5 cm/s
- Rnet, ratio of Papp (BL-to-AP) to Papp (AP-to-BL) (Caco-2 monolayers [4]; 300 µM chelator): 0.89
- Papp (× 10^−5) (cm/s) AP-to-BL (Caco-2 monolayers [4]; [9]): 1.819 ± 0.302 × 10^−5 cm/s
- Papp (× 10^−5) (cm/s) BL-to-AP (Caco-2 monolayers [4]; [9]): 1.627 ± 0.107 × 10^−5 cm/s
- IC50, inhibition of HIV-1 replication (HIV-1; [15]): nanomolar concentrations

Compound: CN(C)C(=S)NN=C(c1ccccc1)c1ccccn1 [Bp44mT, 2-benzoylpyridine-4,4-dimethyl-3-thiosemicarbazone]
- Efficacy against lung cancer xenografts (lung cancer xenografts): marked efficacy

Compound: NC(=S)NN=C(c1ccccc1)c1ccccn1 [BpT, 2-benzoylpyridine thiosemicarbazone]
- viability at 24 h, 500 µM (Cytotoxicity assay): ~70%

Compound: CC(=O)N(O)CCCCCNC(=O)CCC(=O)N(O)CCCCCNC(=O)CCC(=O)N(O)CCCCCN [DFO, desferrioxamine]
- Absorption through the gastrointestinal tract [5]: very poor absorption

Compound: O=C(O)c1ccc(-n2nc(-c3ccccc3O)nc2-c2ccccc2O)cc1 [ICL670, 4-[3,5-bis-(hydroxyphenyl)-1,2,4-triazol-1-yl]-benzoic acid, reference compound]
- IC50, inhibition of HIV-1 replication (HIV-1; [15]): high micromolar concentrations
- IC50, inhibition of HIV-1 replication (HIV-1): high micromolar range
- Papp value (Caco-2 cells [6]): 1.66 ± 0.13 × 10^−5 cm/s

- LY recovered from the receiver chambers (Caco-2 monolayers [7]): Less than 2%
Compound: lucifer yellow [LY]
